Bioassay records: PubChem BioAssay, Johns Hopkins Ion Channel Center
The list is not random: actives were taken first. Their share in the collection is about 3.8%.
KCNQ1 act: potentiators or activators of KCNQ1 channel, primary screen, cell-based, thallium flux, high-throughput; Potassium voltage-gated channel subfamily KQT member 1 (Homo sapiens), P51787; CHO-K1 KCNQ1, thallium flux FluxOR fluorescence; stronger effect = higher value; B-score at 10 µM; actives 0.35% (n = 310,000); AID 2648, 2010;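 active = fluorescence ratio B-score, a plate-corrected score, at least three library SD, with initial intensity B-score within 5 SD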
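System: Stable KCNQ1 CHO-K1 line | Incubation: 90 min dye loading and 20 min compound exposure, both at room temperature | Measure: Ratio B score | Medium: Assay buffer for compound exposure, DMSO matched across wells | Compound dosing: Single-concentration screen | Probe or stimulus: K+/Tl+ depolarizing stimulus | Measured by: Kinetic FluxOR fluorescence, 10 s baseline plus 110 s post-stimulus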
Kir21 block: inhibitors of mouse Kir2.1 inward-rectifier potassium channel; Inward rectifier potassium channel 2 (Mus musculus), P35561; HEK293-Kir2.1, FluxOR thallium flux fluorescence; stronger effect = lower value; B-score at 10 µM; actives 0.85% (n = 310,000); AID 1672, 2009;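 active = fluorescence ratio B-score at or below minus 3 SD of library scores, with starting-brightness B-score within 2 SD, cut at about -4.2 in these data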;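 note: channel flux triggered by added potassium and thallium sulfate stimulus; B-score of peak minus minimum fluorescence over baseline after thallium stimulus; more negative B-score means stronger Kir2.1 block with less thallium influx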
KCNQ1 inh: inhibitors of human KCNQ1 channel, primary screen, cell-based, thallium flux, high-throughput; CHO-K1 KCNQ1, FluxOR thallium flux fluorescence; stronger effect = higher value; B-score at 10 µM; actives 1.3% (n = 310,000);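 active = compounds whose thallium flux B-score, printed positive for inhibition, exceeds three library SD while starting fluorescence stays within three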;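 note: channel opened by potassium depolarization with thallium stimulus after 20 min compound exposure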
hERG protect: hERG rescue from dofetilide block, primary screen, cell-based, CHO-hERG, FluxOR thallium flux, dofetilide IC70 | dofetilide IC70 present | activation (rescue from dofetilide block), less the hit threshold, % at 10 µM | actives 0.51% (n = 310,000) | AID 1511, 2009;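 active = activation above the mean of controls blocked by dofetilide plus 5 SD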;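 note: thallium influx through hERG after potassium depolarization seen as dye fluorescence rise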
KCNK9 inh: KCNK9 potassium channel inhibitors, primary screen, HEK293 cells, thallium flux | actives 1.2% (n = 310,000) | AID 488922, 2010 | Potassium channel subfamily K member 9 (Homo sapiens), Q9NPC2 | B-score at 10 µM | FluxOR thallium flux fluorescence; stronger effect = lower value;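 active = ratio B-score over 3 SD below the library mean, with starting fluorescence within 5 SD of its mean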;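 note: negative B-score means less thallium flux so channel inhibition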
KCNK3 block: human KCNK3 channel inhibitors, primary screen, CHO cells, FluxOR thallium flux, B-score; Potassium channel subfamily K member 3 (Homo sapiens), O14649; FluxOR fluorescence; stronger effect = lower value; B-score at 10 µM; actives 0.84% (n = 340,000); AID 602410, 2012;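 active = B-score under library mean minus 4 SD, starting fluorescence ratio at most library mean plus 5 SD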;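 note: more negative B-score means stronger inhibition of thallium flux through KCNK3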
Target sequence (O14649 whole entry, looked up): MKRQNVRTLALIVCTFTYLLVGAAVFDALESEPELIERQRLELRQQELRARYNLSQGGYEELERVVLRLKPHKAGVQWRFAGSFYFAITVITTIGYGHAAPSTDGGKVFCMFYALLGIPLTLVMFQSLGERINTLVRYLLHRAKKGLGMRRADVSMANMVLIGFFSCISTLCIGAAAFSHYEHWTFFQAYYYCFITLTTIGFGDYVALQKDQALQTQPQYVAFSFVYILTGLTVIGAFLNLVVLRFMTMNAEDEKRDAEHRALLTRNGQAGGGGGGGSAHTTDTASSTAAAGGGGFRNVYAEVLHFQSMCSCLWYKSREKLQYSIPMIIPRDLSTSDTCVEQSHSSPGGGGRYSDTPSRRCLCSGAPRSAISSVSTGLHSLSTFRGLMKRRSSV
KCNK3 inh conf: retest of human KCNK3 channel inhibitors, confirmation, CHO cells, FluxOR thallium flux, triplicate | shares compounds with KCNK3 block | FluxOR fluorescence; 0% buffer, 100% carvedilol maximal block | ratio percent of control, % at 10 µM | actives 99% (n = 2,400);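 active = ratio percent of control, averaged over triplicates, above buffer control mean plus 5 SD, cut at about 64% in these data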;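 note: ratio is the fluorescence rise from min to max over baseline after thallium stimulus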
KCNK3 noninduced: thallium flux inhibition in non-induced cells, primary screen, counter-screen for KCNK3 inhibitor project, cell-based, non-induced KCNK3 line, FluxOR thallium, triplicate; thallium flux ratio (lower = more inhibition) at 10 µM; non-induced KCNK3 parental cells; stronger effect = lower value; AID 651747, 2012; shares compounds with KCNK3 block; actives 40% (n = 2,400);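 active = thallium flux ratio, averaged over three wells, more than 5 SD below the buffer control mean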;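 note: host cells are CHO cells without KCNK3 induction; ratio is peak minus trough fluorescence over baseline then normalized to buffer controls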
Starred values were filed as active, the others as inactive.

What do the screens show for `Cn1cccc1/C=N/n1c(-c2ccccc2)n[nH]c1=S`?
KCNQ1 act: inactive; Kir21 block: -1.8; KCNQ1 inh: inactive; hERG protect: -3; KCNK9 inh: inactive; KCNK3 block: inactive

Results for O=C(NC(=S)Nc1ccc(Br)cn1)c1cncc(Br)c1 ?
KCNQ1 act: inactive; Kir21 block: -0.77; KCNQ1 inh: inactive; hERG protect: 0; KCNK9 inh: inactive; KCNK3 block: inactive

Results for COC(=O)c1cccc(NC(=O)CC2C(=O)NCCN2C(=O)Nc2cc(C)cc(C)c2)c1 (centres undefined) ?
KCNQ1 act: inactive; Kir21 block: 0.05; KCNQ1 inh: inactive; hERG protect: -16; KCNK9 inh: inactive; KCNK3 block: -9.2*; KCNK3 inh conf: 119*; KCNK3 noninduced: 0.14*

Results for CC1CCN(S(=O)(=O)c2ccc3ncn(CC(=O)N(C)Cc4ccccc4)c(=O)c3c2)CC1 ?
KCNQ1 act: inactive; Kir21 block: -0.02; KCNQ1 inh: inactive; hERG protect: -2; KCNK9 inh: inactive; KCNK3 block: -13*; KCNK3 inh conf: 72*; KCNK3 noninduced: inactive

Results for Cc1ccc(NC(=O)CN2CCN(Cc3ccccc3)CC2)cc1Cl ?
KCNQ1 act: inactive; Kir21 block: -1.9; KCNQ1 inh: inactive; hERG protect: -5; KCNK9 inh: inactive; KCNK3 block: inactive

Results for Oc1ccccc1N=N/C(=N/Nc1ccccc1O)c1ccccc1 ?
KCNQ1 act: inactive; Kir21 block: 0.03; KCNQ1 inh: inactive; hERG protect: -8; KCNK9 inh: inactive; KCNK3 block: inactive

How did Cc1ccc(NC(=O)CNCc2cccs2)cc1Br do in these assays?
KCNQ1 act: inactive; Kir21 block: 0.95; KCNQ1 inh: inactive; hERG protect: -8; KCNK9 inh: inactive; KCNK3 block: inactive

Results for Cc1cc(O)c(C(C)C)cc1NC(=O)c1cccc(Cl)c1 ?
KCNQ1 act: inactive; Kir21 block: 1.4; KCNQ1 inh: inactive; hERG protect: -17; KCNK9 inh: inactive; KCNK3 block: -9*; KCNK3 inh conf: 109*; KCNK3 noninduced: inactive

How did CCOC(=O)/C(C#N)=C/c1cc2ccccc2nc1N1CCCCC1 do in these assays?
KCNQ1 act: inactive; Kir21 block: -0.01; KCNQ1 inh: 12*; hERG protect: -9; KCNK9 inh: -7.3*; KCNK3 block: -9.5*; KCNK3 inh conf: 0; KCNK3 noninduced: inactive

What do the screens show for `COc1ccc2c(c1OC)C(=O)N1C2SC(C)(C)[C@H]1C(=O)NCC(C)C` (some centres undefined)?
KCNQ1 act: inactive; Kir21 block: 0.26; KCNQ1 inh: inactive; hERG protect: -6; KCNK9 inh: inactive; KCNK3 block: inactive

What do the screens show for `CN(CC(=O)Nc1ccccc1Cl)C(=O)CCc1nc2ccccc2c(=O)[nH]1`?
KCNQ1 act: inactive; Kir21 block: 1.6; KCNQ1 inh: inactive; hERG protect: -15; KCNK9 inh: inactive; KCNK3 block: inactive

How did Cc1sc2nc(C3CC3)nc(N3CCN(S(=O)(=O)c4ccc(F)cc4)CC3)c2c1C do in these assays?
KCNQ1 act: inactive; Kir21 block: 0.09; KCNQ1 inh: inactive; hERG protect: -14; KCNK9 inh: inactive; KCNK3 block: inactive

What do the screens show for `CN(C(=O)Nc1ccc(Cl)cc1Cl)C1CCCC1`?
KCNQ1 act: inactive; Kir21 block: 1.8; KCNQ1 inh: inactive; hERG protect: -22; KCNK9 inh: inactive; KCNK3 block: -9.1*; KCNK3 inh conf: 76*; KCNK3 noninduced: inactive

What do the screens show for `C(=N\N1CCN(C2c3ccccc3-c3ccccc32)CC1)/c1cccnc1`?
KCNQ1 act: inactive; Kir21 block: 1.1; KCNQ1 inh: inactive; hERG protect: -9; KCNK9 inh: inactive; KCNK3 block: -10*; KCNK3 inh conf: 85*; KCNK3 noninduced: inactive

Results for Oc1ccccc1Nc1nc(NCc2ccccc2)c2ccccc2n1 ?
KCNQ1 act: inactive; Kir21 block: -0.98; KCNQ1 inh: inactive; hERG protect: -15; KCNK9 inh: inactive; KCNK3 block: -12*; KCNK3 inh conf: 137*; KCNK3 noninduced: inactive

Results for O=C(Nc1cc(Cl)ccc1N1CCCCC1)c1cccs1 ?
KCNQ1 act: inactive; Kir21 block: -0.95; KCNQ1 inh: inactive; hERG protect: -2; KCNK9 inh: -7.3*; KCNK3 block: -14*; KCNK3 inh conf: 128*; KCNK3 noninduced: 0.12*

What do the screens show for `O=c1c2c3c(sc2n(CCN2CCCC2)c(=O)n1Cc1ccco1)CCCCC3`?
KCNQ1 act: inactive; Kir21 block: -2.2; KCNQ1 inh: inactive; hERG protect: -8; KCNK9 inh: inactive; KCNK3 block: inactive

Results for C#CCOc1ccc(C2C(C#N)=C(N)Oc3cc(O)ccc32)cc1 (centres undefined) ?
KCNQ1 act: inactive; Kir21 block: -3.2; KCNQ1 inh: inactive; hERG protect: -3; KCNK9 inh: inactive; KCNK3 block: -9.5*; KCNK3 inh conf: 95*; KCNK3 noninduced: inactive

What do the screens show for `Cc1ccccc1NC1=C(Cl)C(=O)OC1OC(=O)c1ccccc1C` (centres undefined)?
KCNQ1 act: inactive; Kir21 block: -0.68; KCNQ1 inh: inactive; hERG protect: -6; KCNK9 inh: inactive; KCNK3 block: -12*; KCNK3 inh conf: 128*; KCNK3 noninduced: 0.11*

What do the screens show for `O=C(NC1CC1)C1=C[C@@H](C2CCCCC2)C[C@@H](OCCCCO)O1`?
KCNQ1 act: inactive; Kir21 block: -0.43; KCNQ1 inh: inactive; hERG protect: -9; KCNK9 inh: inactive; KCNK3 block: inactive
